Blank lines part the entries; values can stand above or below the molecule they belong to.
Columns and labels:
Type in all cases: ADME, organism-based
[1] = Drug concentration in beta lactamase-positive Haemophilus influenzae pharmacokinetic simulation model dosed as amoxicillin-clavulanic acid at simulated human serum concentration of 2000/125 mg, po bid after 10 hrs
[2] = Drug concentration in beta lactamase-positive Haemophilus influenzae pharmacokinetic simulation model dosed as amoxicillin-clavulanic acid at simulated human serum concentration of 2000/125 mg, po bid after 12 hrs; conditions: in vivo
[3] = Drug concentration in beta lactamase-negative Haemophilus influenzae pharmacokinetic simulation model dosed as amoxicillin-clavulanic acid at simulated human serum concentration of 2000/125 mg, po bid after 1 hr
[4] = Drug concentration in beta lactamase-negative Haemophilus influenzae pharmacokinetic simulation model dosed as amoxicillin-clavulanic acid at simulated human serum concentration of 2000/125 mg, po bid after 2 hrs; conditions: in vivo
[5] = Drug concentration in beta lactamase-negative Haemophilus influenzae pharmacokinetic simulation model dosed as amoxicillin-clavulanic acid at simulated human serum concentration of 2000/125 mg, po bid after 10 hrs; conditions: in vivo
[6] = Unbound drug concentration in beta lactamase-positive Haemophilus influenzae pharmacokinetic simulation model dosed as amoxicillin-clavulanic acid at simulated human serum concentration of 2000/125 mg, po bid after 1 hr
Outline: (§1)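 Two-compartment hollow-fibre dynamic model at 37°C, Haemophilus test medium; total or free serum profiles of oral bid regimens simulated over 48 h by computer-controlled peristaltic dilution. […] Parameters from noncompartmental analysis: Cmax/Tmax observed, AUC0-24 by linear-log trapezoidal rule. Triplicate.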

[7] = Unbound drug concentration in beta lactamase-positive Haemophilus influenzae pharmacokinetic simulation model dosed as amoxicillin-clavulanic acid at simulated human serum concentration of 2000/125 mg, po bid after 1.5 hr; outline: as §1
[8] = Unbound drug concentration in beta lactamase-positive Haemophilus influenzae pharmacokinetic simulation model dosed as amoxicillin-clavulanic acid at simulated human serum concentration of 2000/125 mg, po bid after 2 hrs; conditions: in vivo; outline: as §1
[9] = Unbound drug concentration in beta lactamase-positive Haemophilus influenzae pharmacokinetic simulation model dosed as amoxicillin-clavulanic acid at simulated human serum concentration of 2000/125 mg, po bid after 3 hrs; conditions: in vivo; outline: as §1
[10] = Unbound drug concentration in beta lactamase-positive Haemophilus influenzae pharmacokinetic simulation model dosed as amoxicillin-clavulanic acid at simulated human serum concentration of 2000/125 mg, po bid after 4 hrs; outline: as §1
[11] = Unbound drug concentration in beta lactamase-positive Haemophilus influenzae pharmacokinetic simulation model dosed as amoxicillin-clavulanic acid at simulated human serum concentration of 2000/125 mg, po bid after 6 hrs; conditions: in vivo; outline: as §1
[12] = Unbound drug concentration in beta lactamase-positive Haemophilus influenzae pharmacokinetic simulation model dosed as amoxicillin-clavulanic acid at simulated human serum concentration of 2000/125 mg, po bid after 8 hrs; conditions: in vivo; outline: as §1
[13] = Unbound drug concentration in beta lactamase-positive Haemophilus influenzae pharmacokinetic simulation model dosed as amoxicillin-clavulanic acid at simulated human serum concentration of 2000/125 mg, po bid after 10 hrs; conditions: in vivo; outline: as §1
[14] = Unbound drug concentration in beta lactamase-positive Haemophilus influenzae pharmacokinetic simulation model dosed as amoxicillin-clavulanic acid at simulated human serum concentration of 2000/125 mg, po bid after 12 hrs; conditions: in vivo; outline: as §1
[15] = Unbound drug concentration in beta lactamase-negative Haemophilus influenzae pharmacokinetic simulation model dosed as amoxicillin-clavulanic acid at simulated human serum concentration of 2000/125 mg, po bid after 1 hr; outline: as §1
[16] = Unbound drug concentration in beta lactamase-negative Haemophilus influenzae pharmacokinetic simulation model dosed as amoxicillin-clavulanic acid at simulated human serum concentration of 2000/125 mg, po bid after 1.5 hr; outline: as §1
[17] = Unbound drug concentration in beta lactamase-negative Haemophilus influenzae pharmacokinetic simulation model dosed as amoxicillin-clavulanic acid at simulated human serum concentration of 2000/125 mg, po bid after 2 hrs; outline: as §1
[18] = Unbound drug concentration in beta lactamase-negative Haemophilus influenzae pharmacokinetic simulation model dosed as amoxicillin-clavulanic acid at simulated human serum concentration of 2000/125 mg, po bid after 3 hrs; outline: as §1
[19] = Unbound drug concentration in beta lactamase-negative Haemophilus influenzae pharmacokinetic simulation model dosed as amoxicillin-clavulanic acid at simulated human serum concentration of 2000/125 mg, po bid after 4 hrs; outline: as §1
[20] = Unbound drug concentration in beta lactamase-negative Haemophilus influenzae pharmacokinetic simulation model dosed as amoxicillin-clavulanic acid at simulated human serum concentration of 2000/125 mg, po bid after 6 hrs; outline: as §1
[21] = Unbound drug concentration in beta lactamase-negative Haemophilus influenzae pharmacokinetic simulation model dosed as amoxicillin-clavulanic acid at simulated human serum concentration of 2000/125 mg, po bid after 8 hrs; outline: as §1
[22] = Unbound drug concentration in beta lactamase-negative Haemophilus influenzae pharmacokinetic simulation model dosed as amoxicillin-clavulanic acid at simulated human serum concentration of 2000/125 mg, po bid after 10 hrs; outline: as §1
[23] = Unbound drug concentration in beta lactamase-negative Haemophilus influenzae pharmacokinetic simulation model dosed as amoxicillin-clavulanic acid at simulated human serum concentration of 2000/125 mg, po bid after 12 hrs; outline: as §1
[24] = Cmax in beta lactamase-positive Haemophilus influenzae pharmacokinetic simulation model dosed as amoxicillin-clavulanic acid at simulated human serum concentration of 2000/125 mg, po bid after 48 hrs
[25] = fCmax in beta lactamase-positive Haemophilus influenzae pharmacokinetic simulation model dosed as amoxicillin-clavulanic acid at simulated human serum concentration of 2000/125 mg, po bid after 48 hrs; conditions: in vivo; outline: as §1
[26] = AUC (0 to 24 hrs) in beta lactamase-positive Haemophilus influenzae pharmacokinetic simulation model dosed as amoxicillin-clavulanic acid at simulated human serum concentration of 2000/125 mg, po bid after 48 hrs
[27] = fAUC (0 to 24 hrs) in beta lactamase-positive Haemophilus influenzae pharmacokinetic simulation model dosed as amoxicillin-clavulanic acid at simulated human serum concentration of 2000/125 mg, po bid after 48 hrs; conditions: in vivo; outline: as §1
[28] = fTmax in beta lactamase-negative Haemophilus influenzae pharmacokinetic simulation model dosed as amoxicillin-clavulanic acid at simulated human serum concentration of 2000/125 mg, po bid after 48 hrs; conditions: read-out: fTmax; outline: as §1
[29] = Cmax in beta lactamase-negative Haemophilus influenzae pharmacokinetic simulation model dosed as amoxicillin-clavulanic acid at simulated human serum concentration of 2000/125 mg, po bid after 48 hrs
[30] = fCmax in beta lactamase-negative Haemophilus influenzae pharmacokinetic simulation model dosed as amoxicillin-clavulanic acid at simulated human serum concentration of 2000/125 mg, po bid after 48 hrs; conditions: in vivo; outline: as §1
[31] = Tmax in beta lactamase-negative Haemophilus influenzae pharmacokinetic simulation model dosed as amoxicillin-clavulanic acid at simulated human serum concentration of 2000/125 mg, po bid after 48 hrs; outline: as §1
[32] = fAUC (0 to 24 hrs) in beta lactamase-negative Haemophilus influenzae pharmacokinetic simulation model dosed as amoxicillin-clavulanic acid at simulated human serum concentration of 2000/125 mg, po bid after 48 hrs; conditions: in vivo; outline: as §1
[33] = AUC (0 to 24 hrs) in beta lactamase-negative Haemophilus influenzae pharmacokinetic simulation model dosed as amoxicillin-clavulanic acid at simulated human serum concentration of 2000/125 mg, po bid after 48 hrs
[34] = Half life of free unbound fraction in beta lactamase-negative Haemophilus influenzae pharmacokinetic simulation model dosed as amoxicillin-clavulanic acid at simulated human serum concentration of 2000/125 mg, po bid after 48 hrs; conditions: read-out: ft1/2 (converted)
[35] = Half life in beta lactamase-negative Haemophilus influenzae pharmacokinetic simulation model dosed as amoxicillin-clavulanic acid at simulated human serum concentration of 2000/125 mg, po bid after 48 hrs
[36] = Drug concentration in beta lactamase-positive Haemophilus influenzae pharmacokinetic simulation model dosed as amoxicillin-clavulanic acid at simulated human serum concentration of 2000/125 mg, po bid after 1 hr; conditions: in vivo
[37] = Drug concentration in beta lactamase-positive Haemophilus influenzae pharmacokinetic simulation model dosed as amoxicillin-clavulanic acid at simulated human serum concentration of 2000/125 mg, po bid after 3 hrs; conditions: in vivo
[38] = Drug concentration in beta lactamase-positive Haemophilus influenzae pharmacokinetic simulation model dosed as amoxicillin-clavulanic acid at simulated human serum concentration of 2000/125 mg, po bid after 4 hrs; conditions: in vivo
[39] = Drug concentration in beta lactamase-positive Haemophilus influenzae pharmacokinetic simulation model dosed as amoxicillin-clavulanic acid at simulated human serum concentration of 2000/125 mg, po bid after 6 hrs; conditions: in vivo
[40] = Drug concentration in beta lactamase-negative Haemophilus influenzae pharmacokinetic simulation model dosed as amoxicillin-clavulanic acid at simulated human serum concentration of 2000/125 mg, po bid after 3 hrs; conditions: in vivo
[41] = Protein binding in beta lactamase-negative Haemophilus influenzae pharmacokinetic simulation model dosed as amoxicillin-clavulanic acid at simulated human serum concentration of 2000/125 mg, po bid after 48 hrs; conditions: read-out: PB (converted)

- Drug uptake [1]: < 0.03 µg/mL
- Drug uptake [2]: < 0.03 µg/mL
- Drug uptake [3]: 11.6 µg/mL
- Drug uptake [4]: 15.5 µg/mL
- Drug uptake [5]: 0.8 µg/mL
- Drug uptake [6]: 9.9 µg/mL
- Drug uptake [7]: 13.3 µg/mL
- Drug uptake [8]: 7.8 µg/mL
- Drug uptake [9]: 2.9 µg/mL
- Drug uptake [10]: 0.8 µg/mL
- Drug uptake [11]: < 0.03 µg/mL
- Drug uptake [12]: < 0.03 µg/mL
- Drug uptake [13]: < 0.03 µg/mL
- Drug uptake [14]: < 0.03 µg/mL
- Drug uptake [15]: 10.4 µg/mL
- Drug uptake [16]: 13.6 µg/mL
- Drug uptake [17]: 11.8 µg/mL
- Drug uptake [18]: 10.1 µg/mL
- Drug uptake [19]: 8.2 µg/mL
- Drug uptake [20]: 5 µg/mL
- Drug uptake [21]: 1.7 µg/mL
- Drug uptake [22]: 0.6 µg/mL
- Drug uptake [23]: 0.3 µg/mL
- Cmax [24]: 17400 ng/mL
- fCmax [25]: 13.3 µg/mL
- AUC at 24 h [26]: 48700 ng·h/mL
- fAUC [27]: 22500 ng·h/mL
- Tmax [28]: 1.5 h
- Cmax [29]: 17200 ng/mL
- fCmax [30]: 13.6 µg/mL
- Tmax [31]: 1.5 h
- fAUC [32]: 60700 ng·h/mL
- AUC at 24 h [33]: 73100 ng·h/mL
- half-life [34]: 1.4 h
- half-life [35]: 1.3 h
- Drug uptake [36]: 11.6 µg/mL
- Drug uptake [37]: 10.5 µg/mL
- Drug uptake [38]: 5.5 µg/mL
- Drug uptake [39]: 2.1 µg/mL
SMILES: CC1(C)S[C@@H]2[C@H](NC(=O)[C@H](N)c3ccc(O)cc3)C(=O)N2[C@H]1C(=O)O [AMOXICILLIN]

- Drug uptake [1]: < 0.03 µg/mL
- Drug uptake [2]: < 0.03 µg/mL
- Drug uptake [3]: 1.3 µg/mL
- Drug uptake [4]: 1.4 µg/mL
- Drug uptake [40]: 0.7 µg/mL
- Drug uptake [5]: < 0.03 µg/mL
- Drug uptake [6]: 0.9 µg/mL
- Drug uptake [7]: 1.4 µg/mL
- Drug uptake [8]: 1 µg/mL
- Drug uptake [9]: 0.4 µg/mL
- Drug uptake [10]: 0.1 µg/mL
- Drug uptake [11]: 0.1 µg/mL
- Drug uptake [12]: < 0.03 µg/mL
- Drug uptake [13]: < 0.03 µg/mL
- Drug uptake [14]: < 0.03 µg/mL
- Drug uptake [15]: 0.9 µg/mL
- Drug uptake [16]: 1.5 µg/mL
- Drug uptake [17]: 1 µg/mL
- Drug uptake [18]: 0.5 µg/mL
- Drug uptake [19]: 0.2 µg/mL
- Drug uptake [20]: 0.1 µg/mL
- Drug uptake [21]: < 0.03 µg/mL
- Drug uptake [22]: < 0.03 µg/mL
- Drug uptake [23]: < 0.03 µg/mL
- Cmax [24]: 2100 ng/mL
- fCmax [25]: 1.4 µg/mL
- AUC at 24 h [26]: 4500 ng·h/mL
- fAUC [27]: 2800 ng·h/mL
- fraction unbound at 48 h [41]: 0.75
- Tmax [28]: 1.5 h
- Cmax [29]: 2100 ng/mL
- fCmax [30]: 1.5 µg/mL
- Tmax [31]: 1.5 h
- fAUC [32]: 2900 ng·h/mL
- AUC at 24 h [33]: 4700 ng·h/mL
- half-life [34]: 1 h
- half-life [35]: 1 h
- Drug uptake [36]: 1.2 µg/mL
- Drug uptake [37]: 0.7 µg/mL
- Drug uptake [38]: 0.4 µg/mL
- Drug uptake [39]: 0.1 µg/mL
SMILES: O=C(O)[C@H]1/C(=C/CO)O[C@@H]2CC(=O)N21 [CLAVULANIC ACID]
